The nature of the series: Toxicity liver stage against HepG2, at 10uM. It counts as cell-based. The arrangement: test concentration 10 uM, cell line HepG2-A16-CD81EGFP. To be noted: human, HepG2-A16-CD81EGFP cells; read-out: INHIBITION
A digest of the protocol: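 Uninfected HepG2-A16-CD81EGFP cells, 3 × 10^3 per well, 1536-well, plated on prespotted compound at 10 μM final, parasite-free screening media added to match infected plates; puromycin 10 μM positive, DMSO 0.5% negative; run in parallel with 48 h PbLuc assay at 37 °C, 5% CO2; viability by CellTiter-Glo luminescence, normalized to controls.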
Consider `CC(C)Cc1nc(CSCC(=O)N2CCC(C)CC2)no1`, for which the cytotoxicity at 10 µM was 2.25%.
The value for `Cc1ccc(C)c(S(=O)(=O)NCCNc2ccc(-n3cccc3)nn2)c1` was 1.77%.
The result for `CC(=O)NCCC1CCCCN1S(=O)(=O)c1cccc(F)c1` (stereo not given) reads -155%; that for `COc1cccc(Cn2ncnc2CCSC)c1`, -1.22%; that for `Cc1nc(N2CCCC2)nc2c1CCN(Cc1ccoc1)CC2`, -134%.
In the case of `CC(C)C1CN(C(=O)c2csc(CN(C)C)n2)CCC(=O)N1CC1CC1` (stereo not given), the cytotoxicity at 10 µM is -1.74%.
The result for `Fc1ccc2[nH]c(C3CCCN3CCCn3cccn3)nc2c1` (stereo not given) reads 0.154%; that for `CC(CS(C)(=O)=O)N(C(=O)CCc1ccc(Cl)s1)C1CC1` (stereo not given), 1.92%; that for `Cc1ccc(C(=O)N2CCC3(CCC(=O)N(C(C)C)C3)CC2)c(O)c1`, 17.5%.
Consider `CCn1cnnc1CNS(=O)(=O)N1CCCC1c1ccc(C)o1` (stereo not given), for which the cytotoxicity at 10 µM was -144%.
Take `CCOc1ccccc1C(CC(=O)N(C)C)NC(C)=O` (stereo not given): the cytotoxicity at 10 µM was -4.67%.
The value for `CN1CCCC(NC(=O)c2ccc(C(=O)c3cc[nH]c3)cc2)C1` (stereo not given) was 11.9%; that for `Cc1cnc(C)c(N2CCCC(CO)(Cc3ccccc3C)C2)n1` (stereo not given) was -17.2%; that for `Cc1cc(C)c2c(NCCC3(O)CCCC3)ncnc2n1` was -4.44%.
The result for `O=C(c1ccco1)N1C[C@@H]2CCN(c3cccnc3)C[C@@H]2C1` reads -68.3%; that for `Cc1c(C(=O)N[C@H]2CN(CCS(C)(=O)=O)C[C@@H]2C2CC2)cnn1C`, 7.02%.
The value for `CCCC(=O)N1CCN(CCN(C)C)c2nc(C)ccc2C1` was -73.9%.
Turning to `COC(=O)c1cccc(S(=O)(=O)NC(=O)c2ccccc2F)c1`, the cytotoxicity at 10 µM was determined as 5.79%.
Turning to `CN1CCN(C(=O)NC2CCCC2)Cc2cccnc21`, the cytotoxicity at 10 µM was -0.123%.
`CN(CCCc1cc(-c2cccc(F)c2)n[nH]1)C(=O)CCn1cncn1`: the cytotoxicity at 10 µM is -132%.
As to `COc1cc(NC(=O)NC(C2CC2)C2CC2)ccc1N1CCOC1=O`, the cytotoxicity at 10 µM was found to be 4.63%.
On to `CCOCC(=O)NC(C)Cc1ccccc1Br` (stereo not given), for which the cytotoxicity at 10 µM is -11%.
The value for `Cc1cccc(COC[C@@H]2CC[C@H]3[C@H](CCN3C(=O)CC3CC3)O2)n1` was -64.8%.
The result for `O=C(CC1CCCC1)N1CCN(c2ccc(-n3cncn3)nn2)CC1` reads -11.9%.
The value for `Cc1ccn(CCC(=O)N2CCOC(c3nc(-c4cccs4)no3)C2)n1` (stereo not given) was 7.03%.
Regarding `CS(=O)(=O)c1cc(C(=O)NS(=O)(=O)Cc2ccc(F)cc2)ccc1Cl`, the cytotoxicity at 10 µM was -3.38%.
For the molecule `c1cc(CN2CCCC2)ccc1CNc1cncc2nnnn12`, the cytotoxicity at 10 µM stood at 3.99%.
The result for `Cc1cccc2sc(NC(=O)CN3CCCC(O)(CO)C3)nc12` (stereo not given) reads 16.9%.
For `O=C(CNC(=O)C1CC1)NCc1ccc(Cl)s1`, the cytotoxicity at 10 µM is -3.12%.
As for `O=C(c1cocn1)N1CCC[C@]2(C[C@@H](Oc3ncccc3F)CO2)C1`, the cytotoxicity at 10 µM amounted to 6.21%.
The result for `Cc1ccc(N2CCCC3(CCN(C(=O)C4CC4)C3)C2)nn1` (stereo not given) reads -109%; that for `CC(=O)N1C[C@H]2CC[C@@H](C1)N(S(=O)(=O)c1ccc(F)cc1Cl)C2`, -0.756%.
On to `CN(C)S(=O)(=O)N1C[C@@H]2C[C@H](C(=O)Nc3cccnc3)[C@H](C1)O2`, for which the cytotoxicity at 10 µM is -71.7%.
Turning to `COc1ccc(CN(C(=O)C(C)C)c2cnn(C)c2)c(OC)c1`, the cytotoxicity at 10 µM worked out at 3.2%.
The value for `COc1ccc2cc(C(=O)N3CC[C@H](CO)[C@H](O)C3)n(C)c2c1` was -7.03%.
The value for `C=C(C)COc1cccc(CN(C)C(C)c2ccncn2)c1` (stereo not given) was -47.6%; that for `O=C1[C@H]2CN(CC3CC3)C[C@H]2CN1Cc1cccc(F)c1` was 5.56%.
The value for `CCn1nccc1CN(C)C(=O)Cn1nc(C)c(C)c1C` was 0.66%; that for `COCCN(CCOC)C(=O)c1ccoc1C` was 6.72%; that for `Cc1ccc(C(=O)Nc2nc(C)no2)cc1` was -1.81%.
As for `COCCN1C[C@H]2CN(C(=O)NC(C)C)CCN2C1=O`, the cytotoxicity at 10 µM was 2.6%.
Regarding `CC(C)Cc1nc(OCC#N)c(C#N)c2c1CCC2`, the cytotoxicity at 10 µM was -1.63%.
The value for `CN1CCN(c2cc(NC(=O)c3cnccn3)ncn2)CC1` was -1.23%; that for `CN(C)c1ccccc1C(=O)N1CCCC(c2ccc(C(=O)O)cc2)C1` (stereo not given) was 16.2%.
The result for `CCOc1ccc(CN2CCOCC2c2[nH]ncc2C)cc1CO` (stereo not given) reads -2.92%; that for `Cc1ccc(CN2CCC3(CCCN(S(C)(=O)=O)C3)C2)o1` (stereo not given), -104%; that for `CN1CCN(C(=O)c2cc3c(s2)CCN3C(=O)C2CC2)CC1`, 8.52%.
Regarding `Cc1cc(N2CCCC(c3nncn3C3CC3)C2)ncn1` (stereo not given), the cytotoxicity at 10 µM was -6.48%.
For the molecule `CC(C)=CCN1C(=O)[C@@H]2CC[C@H]1CN(C(=O)CCc1n[nH]c(C)c1C)C2`, the cytotoxicity at 10 µM came to 5.54%.
The value for `CCn1cc(Cl)c(C(=O)NCCCN(C)C)n1` was 9.46%.
For the molecule `O=S(=O)(NC1=NCN(CCc2cccs2)CN1)c1ccc(Br)cc1`, the cytotoxicity at 10 µM is -2.35%.
The result for `CC(C)(C)NCc1nn(Cc2ccccc2)nc1-c1ccccc1` reads 11.9%.
As to `CN1CCN(C(=O)[C@@H]2CN(C)C[C@]23COc2ccc(F)cc2C3=O)CC1`, the cytotoxicity at 10 µM came to 3.06%.
`CCn1nc(CC(C)C)cc1C(=O)N1CCC(n2cnnc2)CC1`: the cytotoxicity at 10 µM was -7.71%.
With `CCNC(=O)N(C)C1CCCc2nc(C)sc21` (stereo not given), the cytotoxicity at 10 µM was determined as 12.2%.
As for `CCC(C)(NCC(=O)NC(C)C)c1nccs1` (stereo not given), the cytotoxicity at 10 µM came to 3.26%.
The result for `FC(F)(F)COCCN1CCCC(c2noc(C3CC3)n2)C1` (stereo not given) reads 3.3%.
Regarding `Clc1ccc(CN2CCN(Cn3nccc3-c3cccnc3)CC2)s1`, the cytotoxicity at 10 µM was found to be 8.64%.
The result for `O=c1n(Cc2cccc(C(F)(F)F)c2)nc2ncccn12` reads -8.64%; that for `Cc1ccc(-c2nc(CC(=O)N3CCCC(NC(=O)C(C)C)C3)cs2)o1` (stereo not given), -50.5%.
The result for `Cc1cc(NC(=O)NCC(CC(C)C)N2CCOCC2)n(C)n1` (stereo not given) reads -15%.
`Cc1c(S(=O)(=O)N2CCCCC2c2nnc(-c3cccs3)o2)cnn1C` (stereo not given): the cytotoxicity at 10 µM came to 3.22%.
Take `Cc1cccc(CN(C(=O)NCc2ccccn2)C2CC2)c1`: the cytotoxicity at 10 µM was -6.73%.
`CCC(CO)(CO)NC(=O)C1CCC(=O)N(CCc2ccccc2)C1` (stereo not given): the cytotoxicity at 10 µM was -2.78%.
Take `CS(=O)(=O)c1cccc(C(=O)NCC2(c3ccccc3)CC2)c1`: the cytotoxicity at 10 µM turned out to be 1.47%.
Regarding `CN(C)C1CCCN(C(=O)CCc2csc(N)n2)CC1` (stereo not given), the cytotoxicity at 10 µM was 1.48%.
The result for `CC(C)CCN1C2(CCN(c3ncccn3)C2)c2ccccc2S1(=O)=O` (stereo not given) reads 1.35%.
The value for `CC1CCN(C(=O)[C@@H]2C[C@H]3OCC[C@H]3N(Cc3ccoc3)C2)CC1` was -72.5%.
The value for `c1cc2c(cc1CSCc1noc(C3CC3)n1)OCCO2` was 10.4%; that for `CN(C)CCN1C(=O)CO[C@@H]2CN(c3ncc(F)cn3)C[C@H]21` was 0.81%.

Source of the values: ChEMBL document CHEMBL4513216, “Probing the Open Global Health Chemical Diversity Library for Multistage-Active Starting Points for Next-Generation Antimalarials” (ACS Infect Dis, 2020).
